Experimental findings from ChEMBL document CHEMBL2177062, “Bile acid-based 1,2,4-trioxanes: synthesis and antimalarial assessment” (J Med Chem, 2012) are described below.

The source made the active and inactive calls. No cut-off for these calls is given here.

Data set [1] can be described thus: Lipophilicity, log P of the compound. The settings on record: octanol/water. The data set is classed as physicochemical. Summed up: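 log P calculated in silico, not measured experimentally.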
Data set [2] deals with Plasmodium yoelii nigeriensis. The data set is described as follows: Antimalarial activity in multidrug-resistant Plasmodium yoelii nigeriensis infected Swiss mouse assessed as suppression of parasitaemia at 12 mg/kg, po two devided dose daily for 4 days. The data set is classed as functional. Summed up:
(§1)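 Swiss mice of either sex (20 2 g) inoculated ip with 1 × 10⁶ MDR P. yoelii nigeriensis parasites on day 0. Five mice per dose, given oral doses in groundnut oil from day 0 to 3, twice daily. Parasitaemia read from thin blood smears on day 4. Suppression = [(C − T)/C] × 100 versus untreated controls. 100% means no parasites seen in 50 oil-immersion fields.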

Data set [3] relates to Plasmodium yoelii nigeriensis. The data set is described as follows: Antimalarial activity in multidrug-resistant Plasmodium yoelii nigeriensis infected Swiss mouse assessed as suppression of parasitaemia at 48 mg/kg, po two devided dose daily for 4 days. Type of data set: functional. An outline of the steps: as §1
The test system of data set [4] is Plasmodium yoelii nigeriensis. Briefly: Antimalarial activity in multidrug-resistant Plasmodium yoelii nigeriensis infected Swiss mouse assessed as suppression of parasitaemia at 96 mg/kg, po two devided dose daily for 4 days. Type of data set: functional. Summed up: as §1
Data set [5] deals with Plasmodium yoelii nigeriensis. The data set is described as follows: Antimalarial activity in multidrug-resistant Plasmodium yoelii nigeriensis infected Swiss mouse assessed as suppression of parasitaemia at 24 mg/kg, po two devided dose daily for 4 days. The data set is classed as functional. An outline of the steps:
as §1

Data set [6] concerns Plasmodium yoelii nigeriensis. The data set is described as follows: Antimalarial activity in multidrug-resistant Plasmodium yoelii nigeriensis infected Swiss mouse assessed as disease cure at 48 mg/kg, po two devided dose daily for 4 days by 28 day survival assay. The arrangement: dose 48 mg/kg. The data set is classed as functional, organism-based. An outline of the steps:
(§2)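 Swiss mice of either sex (20 2 g) inoculated ip with 1 × 10⁶ MDR P. yoelii nigeriensis (chloroquine-, mefloquine-, halofantrine-resistant) parasites on day 0. Five mice per dose. Oral dosing in groundnut oil (0.1 mL per dose) from day 0 to 3, as two divided doses daily. Thin blood smears on day 4, then twice weekly to day 28. Mice without patent infection by day 28 scored cured; % protection = fraction of mice cured. β-arteether as positive control.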

In data set [7] the test system is Plasmodium yoelii nigeriensis. The data set is described as follows: Antimalarial activity in multidrug-resistant Plasmodium yoelii nigeriensis infected Swiss mouse assessed as disease cure at 96 mg/kg, po two devided dose daily for 4 days by 28 day survival assay. The data set is classed as functional. Summed up: as §2
Data set [8] deals with Plasmodium yoelii nigeriensis. The data set is described as follows: Antimalarial activity in multidrug-resistant Plasmodium yoelii nigeriensis infected Swiss mouse assessed as disease cure at 12 mg/kg, po two devided dose daily for 4 days by 28 day survival assay. Type of data set: functional, organism-based. The arrangement: dose 12 mg/kg. An outline of the steps:
as §2

For data set [9], the system named is Plasmodium yoelii nigeriensis. Briefly: Antimalarial activity in multidrug-resistant Plasmodium yoelii nigeriensis infected Swiss mouse assessed as disease cure at 24 mg/kg, po two devided dose daily for 4 days by 28 day survival assay. The data set is classed as functional. Summed up: as §2

`C=C(c1ccc(F)cc1)[C@@H]1CO[C@@]2(CC[C@@]3(C)[C@H](CC[C@@H]4[C@@H]3CC[C@]3(C)[C@@H](O)CC[C@@H]43)C2)OO1` (relative stereo; form 2): the logP (in general, the decadic logarithm of the partition coefficient of the neutral form, usually between octanol and water) in data set [1] amounted to 6.66. Moreover, the Activity stood at 95.48% in [2], 100% in data set [3], 100% in [4] and 100% in data set [5].

Turning to `C=C(c1ccc(Br)cc1)[C@@H]1CO[C@@]2(CC[C@@]3(C)[C@H](CC[C@@H]4[C@@H]3CC[C@]3(C)[C@@H](O)CC[C@@H]43)C2)OO1` (relative stereo; form 2), in data set [1], the logP was found to be 7.27. The Activity in data set [2] was 44.5%; in data set [3], 100%; in [4] (96 mg/kg) it was 100%; in [5] it was 100%.

The molecule `C=C(c1ccccc1)[C@@H]1CO[C@@]2(CC[C@@]3(C)[C@H](CC[C@@H]4[C@@H]3CC[C@]3(C)[C@@H](O)CC[C@@H]43)C2)OO1` (relative stereo; form 2) [listing 1 of 2 here] had a lipophilicity (logP) in data set [1] of 6.44. In addition, the Activity in data set [2] is on record as 88.7%; in [3], 100%; in [4] (96 mg/kg), 100%; in data set [5], 100%.

For the molecule `C=C(c1ccccc1)[C@@H]1CO[C@@]2(CC[C@@]3(C)[C@H](CC[C@@H]4[C@@H]3CC[C@]3(C)[C@@H](O)CC[C@@H]43)C2)OO1` (relative stereo; form 2) [listing 2 of 2 here], the outcome in data set [6], in data set [7] and in data set [9] was Active. Moreover, in data set [8], the outcome was inactive.
